Measured values published in ChEMBL document CHEMBL4177768, “Synthesis and Biological Evaluation of Derivatives of Indoline as Highly Potent Antioxidant and Anti-inflammatory Agents” (J Med Chem, 2018).
Active and inactive are the calls of the source. The rule behind the calls is not given here.

Experiments:
Mus musculus [1] = test: Antiinflammatory activity in Balb/C mouse assessed as reduction in LPS-induced TNF-alpha production in spleen at 1 umol/kg, sc administered LPS 15 mins post compound treatment measured after 4 hrs by ELISA; type: functional, organism-based
Summary of the method: (§1)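 Male Balb/C mice, 7-8 weeks old, given compound sc (0.1, 1 or 10 µmoles/kg) or saline. LPS 10 mg/kg was given ip 15 min later, and mice were killed 4 h after that. Spleens were homogenized in PBS with protease inhibitor and centrifuged at 14,000 g, 4 °C. Cytokines in plasma and tissue supernatants were measured by ELISA, with protein by BCA. Dexamethasone 5.6 µmoles/kg was the reference. n = 8-10 mice per treatment.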

RAW264.7 [2] = test: Antiinflammatory activity in mouse RAW264.7 cells assessed as reduction in LPS-induced TNF-alpha production at 1 pM to 100 nM incubated for 2 hrs prior to LPS challenge measured after 8 hrs by ELISA; type: functional, cell-based
Summary of the method: (§2)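 RAW 264.7 macrophages were plated at 1×10^5 per well, grown overnight and washed with PBS. Compounds in water (final 1 pM-100 nM, medium with 2% FCS) were added 2 h at 37 °C before E. coli 0111:B4 LPS, 2.5 µg/mL. TNF-α was sampled at 8 h; IL-6 and nitrite (Griess) at 24 h. ELISA was used for cytokines. Values are % of the LPS + medium value in each experiment. Budesonide was the reference. 2-3 experiments, 6 wells per concentration.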

RAW264.7 [3] = test: Cytoprotective activity against H2O2-induced oxidative stress in mouse RAW264.7 cells assessed as cell viability at 1 pM incubated for 2 hrs prior to H2O2 addition measured after 24 hrs by MTT assay (reference value: 68 to 72.8%); type: functional; conditions: read-out: Activity
RAW264.7 [4] = test: Antiinflammatory activity in mouse RAW264.7 cells assessed as reduction in LPS-induced TNF-alpha production at 100 pM incubated for 2 hrs prior to LPS challenge measured after 8 hrs by ELISA; type: functional; parameters: scale not given: the % may be the effect or the level left; summary of the method: as §2
[5] = Cytotoxicity against mouse RAW264.7 cells assessed as cell viability at 10^-9 M after 24 hrs by MTT assay relative to control; type: cell-based; conditions: read-out: Activity
Summary of the method: (§3)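 RAW 264.7 cells, seeded at 1×10^4 cells/mL and incubated 24 h, were exposed to compound from 1 pM to 100 nM. Viability was read by MTT (final 0.5 mg/mL, 1 h at 37 °C), with formazan dissolved in DMSO and OD at 570 nm. Results are compared with medium-only cells.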

[6] = Cytotoxicity against mouse RAW264.7 cells assessed as cell viability at 10^-11 M after 24 hrs by MTT assay relative to control; type: cell-based; conditions: read-out: Activity; summary of the method: as §3
[7] = Cytotoxicity against mouse RAW264.7 cells assessed as cell viability at 10^-7 M after 24 hrs by MTT assay relative to control; type: cell-based; conditions: read-out: Activity; summary of the method: as §3
Mus musculus [8] = test: Antiinflammatory activity in Balb/C mouse assessed as reduction in LPS-induced TNF-alpha production in plasma at 1 umol/kg, sc administered LPS 15 mins post compound treatment measured after 4 hrs by ELISA; type: functional, organism-based; summary of the method: as §1
Mus musculus [9] = test: Antiinflammatory activity in Balb/C mouse assessed as reduction in LPS-induced IL6 production in liver at 0.1 to 10 umol/kg, sc administered LPS 15 mins post compound treatment measured after 4 hrs by ELISA; type: functional, organism-based
Mus musculus [10] = test: Antiinflammatory activity in Balb/C mouse assessed as reduction in LPS-induced IL6 production in spleen at 1 umol/kg, sc administered LPS 15 mins post compound treatment measured after 4 hrs by ELISA; type: functional, organism-based; summary of the method: as §1
RAW264.7 [11] = test: Antiinflammatory activity in mouse RAW264.7 cells assessed as reduction in LPS-induced nitric oxide production at 1 pM to 100 nM incubated for 2 hrs prior to LPS challenge measured after 24 hrs by Griess assay; type: functional, cell-based; summary of the method: as §2
Mus musculus [12] = test: Antiinflammatory activity in Balb/C mouse assessed as reduction in LPS-induced IL6 production in plasma at 1 umol/kg, sc administered LPS 15 mins post compound treatment measured after 4 hrs by ELISA; type: functional, organism-based; summary of the method: as §1
RAW264.7 [13] = test: Antiinflammatory activity in mouse RAW264.7 cells assessed as reduction in LPS-induced IL6 production at 1 pM to 100 nM incubated for 2 hrs prior to LPS challenge measured after 24 hrs by ELISA; type: functional, cell-based; summary of the method: as §2
RAW264.7 [14] = test: Antiinflammatory activity in mouse RAW264.7 cells assessed as reduction in LPS-induced nitric oxide production at 100 pM incubated for 2 hrs prior to LPS challenge measured after 24 hrs by Griess assay; type: functional; parameters: scale not given: the % may be the effect or the level left; summary of the method: as §2
[15] = Cytotoxicity against mouse RAW264.7 cells assessed as cell viability at 10^-12 M after 24 hrs by MTT assay relative to control; type: cell-based; conditions: read-out: Activity; summary of the method: as §3
Mus musculus [16] = test: Antiinflammatory activity in Balb/C mouse assessed as reduction in LPS-induced IL6 production in brain at 0.1 to 10 umol/kg, sc administered LPS 15 mins post compound treatment measured after 4 hrs by ELISA; type: functional, organism-based
RAW264.7 [17] = test: Antiinflammatory activity in mouse RAW264.7 cells assessed as reduction in LPS-induced IL-6 production at 100 pM incubated for 2 hrs prior to LPS challenge measured after 24 hrs by ELISA; type: functional; parameters: scale not given: the % may be the effect or the level left; summary of the method: as §2
[18] = Cytotoxicity against mouse RAW264.7 cells assessed as cell viability at 10^-10 M after 24 hrs by MTT assay relative to control; type: cell-based; conditions: read-out: Activity; summary of the method: as §3
[19] = Cytotoxicity against mouse RAW264.7 cells assessed as cell viability at 10^-8 M after 24 hrs by MTT assay relative to control; type: cell-based; conditions: read-out: Activity; summary of the method: as §3
RAW264.7 [20] = test: Cytoprotective activity against H2O2-induced oxidative stress in mouse RAW264.7 cells assessed as increase in cell viability at 1 pM incubated for 2 hrs prior to H2O2 addition measured after 24 hrs by MTT assay; type: functional, cell-based
Summary of the method: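 RAW 264.7 macrophages cultured in DMEM with 10% FCS, seeded at 1 x 10^4 cells/mL. Pretreated 2 h with compound (1 pM to 100 nM) before H2O2 at 100 μM. Viability read by MTT (0.5 mg/mL final, 1 h, 37 °C, DMSO lysis, OD 570 nm) relative to vehicle. 2-3 experiments, at least 6 wells per concentration; mean ± SEM.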

RAW264.7 [21] = test: Cytoprotective activity against H2O2-induced oxidative stress in mouse RAW264.7 cells assessed as decrease in caspase-3 activity at 1 pM incubated for 4 hrs prior to H2O2 addition measured after 90 mins by caspase-GloR reagent-based luminescence assay relative to control; type: functional; parameters: scale not given: the % may be the effect or the level left
Summary of the method: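 RAW 264.7 macrophages were pretreated with compound (1 pM or 1 nM) 4 h before H2O2 100 µM. Medium was replaced with fresh DMEM after 90 min and plates were incubated overnight. Caspase-Glo 3/7 reagent was added and luminescence read after 30 min at room temperature. Mean ± SD, 4-6 replicates.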

Mus musculus [22] = test: Acute toxicity in Balb/C mouse assessed as change in water intake at 100 umol/kg, sc measured over 72 hrs; type: organism-based; conditions: in vivo
Summary of the method: (§4)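 Male Balb/C mice, 24-28 g, groups of 3; single sc injection of compound at 100 μmoles/kg or saline (1 mL/100 g). Food and water intake, body weight and general activity monitored over 72 h against saline-injected animals.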

Mus musculus [23] = test: Antiinflammatory activity in Balb/C mouse assessed as reduction in LPS-induced IL6 production in plasma at 0.1 to 10 umol/kg, sc administered LPS 15 mins post compound treatment measured after 4 hrs by ELISA; type: functional, organism-based; summary of the method: as §1
RAW264.7 [24] = test: Antiinflammatory activity in mouse RAW264.7 cells assessed as reduction in LPS-induced TNF-alpha production at 1 nM incubated for 2 hrs prior to LPS challenge measured after 8 hrs by ELISA; type: functional; parameters: scale not given: the % may be the effect or the level left; summary of the method: as §2
RAW264.7 [25] = test: Cytoprotective activity against H2O2-induced oxidative stress in mouse RAW264.7 cells assessed as decrease in LDH release at 1 pM incubated for 2 hrs prior to H2O2 addition by colorimetric assay relative to control; type: functional; parameters: scale not given: the % may be the effect or the level left
Summary of the method: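 RAW 264.7 cells were seeded and pretreated with compound before H2O2 100 µM, in serum-free medium. Collected medium was centrifuged and incubated with reaction mix 30 min at room temperature. LDH was measured as NADH formation by colorimetric read at 490 nm. n = 8-10 replicates per concentration.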

Mus musculus [26] = test: Acute toxicity in Balb/C mouse assessed as change in body weight at 100 umol/kg, sc measured over 72 hrs; type: organism-based; conditions: in vivo; summary of the method: as §4
RAW264.7 [27] = test: Antiinflammatory activity in mouse RAW264.7 cells assessed as reduction in LPS-induced nitric oxide production at 1 nM incubated for 2 hrs prior to LPS challenge measured after 24 hrs by Griess assay; type: functional; parameters: scale not given: the % may be the effect or the level left; summary of the method: as §2
Mus musculus [28] = test: Acute toxicity in Balb/C mouse assessed as change in activity at 100 umol/kg, sc measured over 72 hrs; type: organism-based; conditions: in vivo; summary of the method: as §4
Mus musculus [29] = test: Antiinflammatory activity in Balb/C mouse assessed as reduction in LPS-induced IL6 production in spleen at 0.1 to 10 umol/kg, sc administered LPS 15 mins post compound treatment measured after 4 hrs by ELISA; type: functional, organism-based; summary of the method: as §1
RAW264.7 [30] = test: Antiinflammatory activity in mouse RAW264.7 cells assessed as reduction in LPS-induced IL-6 production at 1 nM incubated for 2 hrs prior to LPS challenge measured after 24 hrs by ELISA; type: functional; parameters: scale not given: the % may be the effect or the level left; summary of the method: as §2
Mus musculus [31] = test: Acute toxicity in Balb/C mouse assessed as change in food intake at 100 umol/kg, sc measured over 72 hrs; type: organism-based; conditions: in vivo; summary of the method: as §4
RAW264.7 [32] = test: Cytoprotective activity against H2O2-induced oxidative stress in mouse RAW264.7 cells assessed as decrease in LDH release at 1 pM incubated for 2 hrs prior to H2O2 addition by colorimetric assay relative to control; parameters: scale not given: the % may be the effect or the level left
Mus musculus [33] = test: Antiinflammatory activity in Balb/C mouse assessed as reduction in LPS-induced TNF-alpha production in spleen at 0.1 to 10 umol/kg, sc administered LPS 15 mins post compound treatment measured after 4 hrs by ELISA; type: functional, organism-based; summary of the method: as §1
Mus musculus [34] = test: Antiinflammatory activity in Balb/C mouse assessed as reduction in LPS-induced TNF-alpha production in plasma at 0.1 to 10 umol/kg, sc administered LPS 15 mins post compound treatment measured after 4 hrs by ELISA; type: functional, organism-based; summary of the method: as §1

Question: What does the source list for `COc1ccc2c(c1)CCN2CCCO.Cl`?
Answer: Activity (Mus musculus [1]): Active; Activity (RAW264.7 [2]): Active; viability at 1 pM (RAW264.7 [3]): 95.6%; Activity (RAW264.7 [4]): 50%; viability at 24 h, 0.001 µM [5]: 95.3%; viability at 24 h, 1e-05 µM [6]: 93.4%; viability at 24 h, 0.1 µM [7]: 91.9%; Activity (Mus musculus [8]): Active; Activity (Mus musculus [9]): Active; Activity (Mus musculus [10]): Active; Activity (RAW264.7 [11]): Active; Activity (Mus musculus [12]): Active; Activity (RAW264.7 [13]): Active; Activity (RAW264.7 [14]): 50%; viability at 24 h, 1e-06 µM [15]: 91.9%; Activity (Mus musculus [16]): Active; Activity (RAW264.7 [17]): 50%; viability at 24 h, 0.0001 µM [18]: 93.9%; viability at 24 h, 0.01 µM [19]: 91.4%

Question: Which Activity (RAW264.7 [20]) does the source give for `O=c1c(O)c(-c2ccc(O)c(O)c2)oc2cc(O)cc(O)c12` here?
Answer: Active

Question: What does the source list for `CC(C)NCCCN1CCc2ccccc21.Cl.Cl`?
Answer: Activity (RAW264.7 [21]): 60%; Activity (RAW264.7 [2]): Dose-dependent effect; viability at 1 pM (RAW264.7 [3]): 98.5%; Activity (Mus musculus [22]): Non-Toxic; Activity (Mus musculus [23]): Dose-dependent effect; Activity (RAW264.7 [24]): 50%; viability at 24 h, 0.001 µM [5]: 92.1%; viability at 24 h, 1e-05 µM [6]: 102%; Activity (RAW264.7 [25]): 16%; viability at 24 h, 0.1 µM [7]: 91.9%; Activity (Mus musculus [26]): Non-Toxic; Activity (RAW264.7 [27]): 50%; Activity (Mus musculus [28]): Non-Toxic; Activity (Mus musculus [29]): Dose-dependent effect; Activity (RAW264.7 [30]): 50%; Activity (Mus musculus [9]): Dose-dependent effect; Activity (RAW264.7 [11]): Dose-dependent effect; Activity (Mus musculus [31]): Non-Toxic; Activity (RAW264.7 [32]): 16%; viability at 24 h, 1e-06 µM [15]: 93.3%; Activity (Mus musculus [16]): Dose-dependent effect; Activity (Mus musculus [33]): Dose-dependent effect; Activity (Mus musculus [34]): Dose-dependent effect; viability at 24 h, 0.0001 µM [18]: 99.2%; viability at 24 h, 0.01 µM [19]: 90.9%
